Ki data for 15 compounds are collected here from ChEMBL document CHEMBL1142048, “Design, synthesis and structure-activity relationship studies of hexahydropyrazinoquinolines as a novel class of potent and selective dopamine receptor 3 (D3) ligands” (Bioorg Med Chem Lett, 2005).

The nature of test [1]: Binding affinity for D1-like [3H]-SCH- 23390 receptor was determined using caudate-putamen of adult male Spragueo?=Dawley rats. It counts as tissue-based, Rattus norvegicus. The procedure, abridged:
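Rat caudate-putamen membranes, adult male Sprague–Dawley. Buffer 50 mM Tris–HCl, 5 mM KCl, 2 mM MgCl2, 2 mM CaCl2, pH 7.4 at 23 °C. [3H]SCH 23390 0.3 nM, with nonspecific binding defined by 1 μM (+)-butaclamol. Compounds were dissolved in 100% EtOH up to 5 mM (stock).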

Test [2] is described as follows: Binding affinity for D2-like [3H]spiperone receptor was determined using caudate-putamen of adult male Spragueo?=Dawley rats. Type of test: tissue-based, Rattus norvegicus. The gist of the method:
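Rat caudate-putamen membranes, adult male Sprague–Dawley. Buffer 50 mM Tris–HCl, 5 mM KCl, 2 mM MgCl2, 2 mM CaCl2, pH 7.4 at 23 °C. [3H]spiperone 0.2 nM, with nonspecific binding defined by 1 μM (+)-butaclamol. Compounds were dissolved in 100% EtOH up to 5 mM (stock). Ki was derived from the radioligand KD.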

Test [3] concerns the target D(3) dopamine receptor (Rattus norvegicus, UniProt P19020). Put plainly: biochemical.

Bounds are passed on as bounds.

Sequence of D(3) dopamine receptor (P19020 whole entry): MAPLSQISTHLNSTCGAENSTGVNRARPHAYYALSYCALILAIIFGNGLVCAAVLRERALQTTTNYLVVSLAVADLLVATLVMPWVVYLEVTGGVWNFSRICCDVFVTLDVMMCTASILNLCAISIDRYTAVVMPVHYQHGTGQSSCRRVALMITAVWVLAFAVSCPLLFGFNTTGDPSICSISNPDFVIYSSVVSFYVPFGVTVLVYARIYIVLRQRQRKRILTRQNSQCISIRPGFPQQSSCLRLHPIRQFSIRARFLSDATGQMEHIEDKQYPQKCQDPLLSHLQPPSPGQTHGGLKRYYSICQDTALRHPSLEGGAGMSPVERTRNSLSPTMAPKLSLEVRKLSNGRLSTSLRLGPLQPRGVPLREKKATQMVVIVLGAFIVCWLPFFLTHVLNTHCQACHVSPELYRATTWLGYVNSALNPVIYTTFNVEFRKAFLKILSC

Turning to `O=C(NCCCCN1CCN2c3ccccc3CCC2C1)c1ccc2ccccc2c1` (stereo not drawn), the Ki in test [1] was 791 nM; in test [2], 1570 nM; in test [3], 18 nM.
In the case of `O=C(NCCN1CCN2c3ccccc3CCC2C1)c1ccc2ccccc2c1` (stereo not drawn), the values for the Ki in test [1], in test [2] and in test [3] were 1220 nM, 1390 nM and 1650 nM, respectively.
For `COc1ccc2c(c1)CCC1CN(CCCCNC(=O)c3ccc4ccccc4c3)CCN21` (stereo not drawn), in that order: > 250000 nM, > 250000 nM and 244 nM.
For `O=C(CN1CCN2c3ccccc3CCC2C1)c1ccc(F)cc1` (stereo not drawn), in that order: 7950 nM, 3890 nM and 7490 nM.
On the same counts, the results for `O=C(CCCCN1CCN2c3ccccc3CCC2C1)c1ccc(F)cc1` (stereo not drawn) are 2470 nM, 852 nM and 381 nM.
For `COc1ccc2c(c1)N1CCN(CCCCNC(=O)c3ccc4ccccc4c3)CC1CC2` (stereo not drawn), the figures for the Ki in test [1], in test [2] and in test [3] were 5800 nM, 1120 nM and 45 nM, respectively.
On the same counts, the results for `O=C(NCCCN1CCN2c3ccccc3CCC2C1)c1ccc(-c2ccccc2)cc1` (stereo not drawn) are 356 nM, 906 nM and 2520 nM.
As for `O=C(NCCN1CCN2c3ccccc3CCC2C1)c1ccc(-c2ccccc2)cc1` (stereo not drawn), the inhibition constant Ki in test [1] is > 100000 nM; in test [2], > 100000 nM; in test [3], 23000 nM.
For the compound `O=C(CCN1CCN2c3ccccc3CCC2C1)c1ccc(F)cc1` (stereo not drawn), the Ki stood at 8890 nM in test [1], 3640 nM in test [2] and 2750 nM in test [3].
On the same counts, the results for `COc1cccc2c1CCC1CN(CCCCNC(=O)c3ccc4ccccc4c3)CCN21` (stereo not drawn) are 4600 nM, 762 nM and 5.8 nM.
On the same counts, the results for `O=C(NCCCN1CCN2c3ccccc3CCC2C1)c1ccc2ccccc2c1` (stereo not drawn) are 153000 nM, 2440 nM and 1540 nM.
As to `COc1ccccc1N1CCN(CCCCNC(=O)c2ccc3ccccc3c2)CC1` [BP-897], the Ki in test [1] turned out to be 636 nM; in test [2] it was 162 nM.
On the same counts, the results for `COc1cccc2c1N1CCN(CCCCNC(=O)c3ccc4ccccc4c3)CC1CC2` (stereo not drawn) are 6050 nM and 258 nM.
As to `O=C(CCCN1CCN2c3ccccc3CCC2C1)c1ccc(F)cc1` (stereo not drawn), the Ki came out at 904 nM in test [1], 243 nM in test [2] and 304 nM in test [3].
For `O=C(NCCCCN1CCN2c3ccccc3CCC2C1)c1ccc(-c2ccccc2)cc1` (stereo not drawn), in that order: 258 nM, 220 nM and 22 nM.

What is called Ki is the dissociation constant of the complex between target and ligand, obtained from inhibition or displacement.
